This is a sample that favours compounds with a hit; in the whole collection about 4.2% have one here.
hERG rescue – hERG rescue from dofetilide block, primary screen, cell-based, CHO-hERG, FluxOR thallium flux, dofetilide IC70. Voltage-gated inwardly rectifying potassium channel KCNH2 (Homo sapiens), Q12809. dofetilide IC70 present. activation (rescue from dofetilide block), less the hit threshold, % at 10 µM. hit rate 0.51% among 310,000;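 active means activation above the mean of controls blocked by dofetilide plus 5 SD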;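 further: thallium influx through hERG after potassium depolarization seen as dye fluorescence rise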
KCC2 mod – KCC2 cotransporter modulators, thallium flux, primary screen, cell-based, HEK293 KCC2, FluoZin-2 fluorescence, MLSMR | B-score of Tl+ flux slope (higher = more flux/activation; lower = inhibition) at 10 µM | hit rate 2.2% among 190,000 | KCC2 cells, thallium flux FluoZin-2 fluorescence | AID 1456, 2008;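 active means thallium flux slope and its plate-corrected score both differing from the plate sample mean at a set confidence after two filtering rounds, in either direction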;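 further: slope of fluorescence scaled to starting intensity during 10 to 20 s after thallium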
SUMO Mot1 rescue – yeast Mot1-301 growth rescue at high temperature, primary screen, SUMOylation pathway inhibitor project, S. cerevisiae, ATP luminescence, 38.5C. S. cerevisiae Mot1-301 growth rescue; percent above DMSO median, 100 means doubled. growth rescue, % at 18.8 µM. hit rate 1% among 320,000;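 active means every valid replicate shows activation above 250% relative to neutral control wells; inactive means the rest, any valid replicate at or below 250%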
KCNQ1 pot – potentiators or activators of KCNQ1 channel, primary screen, cell-based, thallium flux, high-throughput; AID 2648, 2010; CHO-K1 KCNQ1, thallium flux FluxOR fluorescence; active compounds read high; hit rate 0.35% among 310,000; B-score at 10 µM;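 active means fluorescence ratio B-score, a plate-corrected score, at least three library SD, with initial intensity B-score within 5 SD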
Target sequence (P51787 whole entry, looked up): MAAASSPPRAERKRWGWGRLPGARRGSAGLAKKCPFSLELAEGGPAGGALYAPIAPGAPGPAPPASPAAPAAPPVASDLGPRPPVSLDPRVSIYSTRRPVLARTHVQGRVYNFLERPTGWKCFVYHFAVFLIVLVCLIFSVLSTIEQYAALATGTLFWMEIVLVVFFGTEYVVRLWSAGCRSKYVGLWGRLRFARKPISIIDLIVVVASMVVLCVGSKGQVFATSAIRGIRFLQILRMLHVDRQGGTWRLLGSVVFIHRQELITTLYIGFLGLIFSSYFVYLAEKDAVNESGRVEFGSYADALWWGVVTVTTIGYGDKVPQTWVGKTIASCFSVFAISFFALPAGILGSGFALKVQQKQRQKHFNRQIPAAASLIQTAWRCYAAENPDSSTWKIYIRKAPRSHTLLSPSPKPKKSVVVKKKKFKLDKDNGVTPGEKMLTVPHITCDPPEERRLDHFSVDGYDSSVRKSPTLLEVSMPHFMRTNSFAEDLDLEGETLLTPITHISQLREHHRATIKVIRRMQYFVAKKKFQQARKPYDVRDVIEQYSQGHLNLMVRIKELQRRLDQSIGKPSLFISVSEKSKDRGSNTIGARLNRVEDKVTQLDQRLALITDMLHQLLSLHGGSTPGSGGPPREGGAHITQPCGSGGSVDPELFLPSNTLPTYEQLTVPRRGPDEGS
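Assay system: CHO-K1 cells stably expressing KCNQ1; Medium: assay buffer with matched DMSO; Also added: K+/Tl+ depolarizing stimulus; Dosing: single dose; Timing: dye 90 min, compound 20 min, room temperature; Measured by: kinetic FluxOR thallium fluorescence, 10-s 1-Hz baseline, 110-s post-stimulus read; Read-out: peak-minus-minimum fluorescence over initial fluorescence, negative-control normalized, B-scored.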
KCNQ1 inh – inhibitors of human KCNQ1 channel, primary screen, cell-based, thallium flux, high-throughput | Potassium voltage-gated channel subfamily KQT member 1 (Homo sapiens), P51787 | CHO-K1 KCNQ1, FluxOR thallium flux fluorescence; active compounds read high | B-score at 10 µM | hit rate 1.3% among 310,000;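 active means compounds whose thallium flux B-score, printed positive for inhibition, exceeds three library SD while starting fluorescence stays within three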;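 further: channel opened by potassium depolarization with thallium stimulus after 20 min compound exposure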
AI-2 QS modul – Vibrio harveyi AI-2 quorum sensing modulators, primary screen, JMH597 strain, luminescence/OD600 ratio. Vibrio harveyi JMH597 AI-2 luminescence/OD600 ratio, 9 h; active compounds read low; strain lacks LuxN and CqsS sensors; 0 = neutral-control median. activity change, % at 7.5 µM. hit rate 0.4% among 300,000; in the data active means activity change below about -75%, passing the limit was not always enough;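 further: luminescence divided by OD600 gain over 9 h not by final OD600 alone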
Mot1 SUMO dose – growth restoration of Mot1-301 yeast on galactose, dose response, SUMO pathway inhibitor project, whole organism, S. cerevisiae, ATP luminescence, cherry-picked samples | growth activity, percent, % at 42 µM | shares compounds with SUMO Mot1 rescue | S. cerevisiae Mot1-301 galactose growth, 24 h; -100 = growth of slx-deleted rescue strain | 2,300 tested, under 10 active;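 active means Signal drops as the depositor expects, and the fitted half-maximal dose is no more than ten times the top valid tested dose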;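 further: more negative values mean stronger growth rescue toward the control strain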
Hits are given with their value.

How did O=C(Cn1cc(S(=O)(=O)Cc2cccc(F)c2)c2ccccc21)N1CCOCC1 do in these assays?
hERG rescue: inactive; SUMO Mot1 rescue: inactive; KCNQ1 pot: inactive; KCNQ1 inh: inactive; AI-2 QS modul: inactive

How did CN(CC(=O)N1CCc2[nH]c3ccc(F)cc3c2C1)CC1OCCO1 do in these assays?
hERG rescue: inactive; KCC2 mod: inactive; SUMO Mot1 rescue: 736; KCNQ1 pot: inactive; KCNQ1 inh: inactive; AI-2 QS modul: inactive; Mot1 SUMO dose: inactive

What do the screens show for `CSc1cccc(N2C(=O)C3CCCN3C2=S)c1` (stereo not given)?
hERG rescue: inactive; SUMO Mot1 rescue: 802; KCNQ1 pot: inactive; KCNQ1 inh: inactive; AI-2 QS modul: inactive; Mot1 SUMO dose: inactive

Results for Cc1c(CCOC(=O)C23CC4(C)CC(C)(CC(C)(C4)C2)C3)sc[n+]1CC(=O)c1ccccc1 ?
hERG rescue: inactive; KCC2 mod: inactive; SUMO Mot1 rescue: inactive; KCNQ1 pot: inactive; KCNQ1 inh: inactive; AI-2 QS modul: inactive

What do the screens show for `CN(C)C(=O)CN1C(=O)c2cccc3cccc1c23`?
hERG rescue: inactive; SUMO Mot1 rescue: active; KCNQ1 pot: inactive; KCNQ1 inh: inactive; AI-2 QS modul: inactive; Mot1 SUMO dose: inactive

Results for O=C(NCC1(c2ccccc2)CCCC1)C(=O)NCC1(c2ccccc2)CCCC1 ?
hERG rescue: inactive; KCC2 mod: inactive; KCNQ1 pot: inactive; KCNQ1 inh: inactive; AI-2 QS modul: inactive

Results for COc1ccccc1NC(=O)c1ccc(NC(=O)CSc2ncn[nH]2)cc1 ?
hERG rescue: inactive; KCC2 mod: inactive; SUMO Mot1 rescue: inactive; KCNQ1 pot: inactive; KCNQ1 inh: inactive; AI-2 QS modul: inactive

What do the screens show for `CCCn1c(SCC(=O)NC2CCCC2)nnc1-c1cccnc1`?
hERG rescue: inactive; SUMO Mot1 rescue: inactive; KCNQ1 pot: inactive; KCNQ1 inh: inactive; AI-2 QS modul: inactive

What do the screens show for `O=C(NC1CCCCC1)C(c1cccnc1)N(CCc1ccccc1)C(=O)Cc1cccs1` (stereo not given)?
hERG rescue: inactive; KCC2 mod: inactive; KCNQ1 pot: inactive; KCNQ1 inh: inactive; AI-2 QS modul: inactive

What do the screens show for `NC(=O)CC(NC(=S)NCc1ccccc1)C(=O)O` (stereo not given)?
hERG rescue: inactive; KCC2 mod: inactive; SUMO Mot1 rescue: 583; KCNQ1 pot: inactive; KCNQ1 inh: inactive; AI-2 QS modul: inactive; Mot1 SUMO dose: inactive

Results for COc1ccc2c(CC(=O)N[C@@H](Cc3ccccc3)C(=O)O)cc(=O)oc2c1 ?
hERG rescue: inactive; SUMO Mot1 rescue: inactive; KCNQ1 pot: inactive; KCNQ1 inh: inactive; AI-2 QS modul: inactive

Results for O=S(=O)(NCc1ccco1)c1ccc(Cl)nc1 ?
hERG rescue: inactive; KCC2 mod: inactive; SUMO Mot1 rescue: inactive; KCNQ1 pot: inactive; KCNQ1 inh: inactive; AI-2 QS modul: inactive

Results for C=CCn1cccc(C(=O)Nc2ccc(OC)cc2)c1=O ?
hERG rescue: inactive; KCC2 mod: inactive; SUMO Mot1 rescue: inactive; KCNQ1 pot: inactive; KCNQ1 inh: inactive; AI-2 QS modul: inactive

Results for COCCCNCC(O)COc1cccc2[nH]c(C)cc12 (stereo not given) ?
hERG rescue: inactive; KCC2 mod: inactive; SUMO Mot1 rescue: 773; KCNQ1 pot: inactive; KCNQ1 inh: inactive; AI-2 QS modul: inactive; Mot1 SUMO dose: inactive

Results for CC(C)NC(=O)C1CCCN(c2nnc(-n3cccc3)s2)C1 (stereo not given) ?
hERG rescue: inactive; KCC2 mod: inactive; SUMO Mot1 rescue: inactive; KCNQ1 pot: inactive; KCNQ1 inh: inactive; AI-2 QS modul: inactive

What do the screens show for `O=C(Nc1ccc(F)cc1F)N1CCCN(c2ccc(C(F)(F)F)cn2)CC1`?
hERG rescue: inactive; KCC2 mod: inactive; SUMO Mot1 rescue: 548; KCNQ1 pot: inactive; KCNQ1 inh: inactive; AI-2 QS modul: inactive; Mot1 SUMO dose: inactive

Results for CCN(Cc1ccncc1)C(=O)c1ccccc1NS(=O)(=O)c1ccc(Br)cc1 ?
hERG rescue: inactive; KCC2 mod: inactive; SUMO Mot1 rescue: inactive; KCNQ1 pot: inactive; KCNQ1 inh: inactive; AI-2 QS modul: inactive

How did CCCCC(=O)NCCc1ccc(S(N)(=O)=O)cc1 do in these assays?
hERG rescue: inactive; KCC2 mod: inactive; SUMO Mot1 rescue: active; KCNQ1 pot: inactive; KCNQ1 inh: inactive; AI-2 QS modul: inactive; Mot1 SUMO dose: inactive

How did COc1ccc(C(=O)N2CCN(c3ccc(NC(=O)c4cccnc4)cc3)CC2)cc1 do in these assays?
hERG rescue: inactive; SUMO Mot1 rescue: 458; KCNQ1 pot: inactive; KCNQ1 inh: inactive; AI-2 QS modul: inactive; Mot1 SUMO dose: inactive

Results for COc1ccc(NC2=C(C)C(=O)CC2)cc1 ?
hERG rescue: inactive; KCC2 mod: inactive; SUMO Mot1 rescue: 594; KCNQ1 pot: inactive; KCNQ1 inh: inactive; AI-2 QS modul: inactive; Mot1 SUMO dose: inactive

How did COc1cc(CN2CCC(Oc3cc(C(=O)NC4CC4)ccc3OC)CC2)cc(OC)c1 do in these assays?
hERG rescue: inactive; SUMO Mot1 rescue: 393.3; KCNQ1 pot: inactive; KCNQ1 inh: inactive; AI-2 QS modul: inactive; Mot1 SUMO dose: inactive

What do the screens show for `O=C(CSc1nnnn1-c1ccccc1)Nc1ncc(Cc2ccccc2Cl)s1`?
hERG rescue: inactive; KCC2 mod: inactive; SUMO Mot1 rescue: inactive; KCNQ1 pot: inactive; KCNQ1 inh: inactive; AI-2 QS modul: inactive

Results for COc1ccc(N(CC(=O)Nc2cccc(C)c2)S(=O)(=O)c2c(C)n[nH]c2C)cc1 ?
hERG rescue: inactive; SUMO Mot1 rescue: inactive; KCNQ1 pot: inactive; KCNQ1 inh: inactive; AI-2 QS modul: inactive

How did COCCN1C(=O)c2ccc(C(=O)Nc3cccnc3)cc2C1=O do in these assays?
hERG rescue: inactive; SUMO Mot1 rescue: inactive; KCNQ1 pot: inactive; KCNQ1 inh: inactive; AI-2 QS modul: inactive

What do the screens show for `CCS(=O)(=O)N1CCC(C(=O)NCCCN2CCN(c3ccccc3F)CC2)CC1`?
hERG rescue: inactive; KCC2 mod: inactive; SUMO Mot1 rescue: 481; KCNQ1 pot: inactive; KCNQ1 inh: inactive; AI-2 QS modul: inactive; Mot1 SUMO dose: inactive
